{"source": "ChEMBL document CHEMBL5661979", "about": "“Pharmacological inhibition of BMK1 suppresses tumor growth through promyelocytic leukemia protein” (Cancer Cell, 2010)", "assay_type_in_all_cases": "subcellular", "key": {"[1]": {"target": "T1, Serine/threonine-protein kinase TAO2 (Homo sapiens) (UniProt Q9UL54)", "T1 sequence (whole entry)": "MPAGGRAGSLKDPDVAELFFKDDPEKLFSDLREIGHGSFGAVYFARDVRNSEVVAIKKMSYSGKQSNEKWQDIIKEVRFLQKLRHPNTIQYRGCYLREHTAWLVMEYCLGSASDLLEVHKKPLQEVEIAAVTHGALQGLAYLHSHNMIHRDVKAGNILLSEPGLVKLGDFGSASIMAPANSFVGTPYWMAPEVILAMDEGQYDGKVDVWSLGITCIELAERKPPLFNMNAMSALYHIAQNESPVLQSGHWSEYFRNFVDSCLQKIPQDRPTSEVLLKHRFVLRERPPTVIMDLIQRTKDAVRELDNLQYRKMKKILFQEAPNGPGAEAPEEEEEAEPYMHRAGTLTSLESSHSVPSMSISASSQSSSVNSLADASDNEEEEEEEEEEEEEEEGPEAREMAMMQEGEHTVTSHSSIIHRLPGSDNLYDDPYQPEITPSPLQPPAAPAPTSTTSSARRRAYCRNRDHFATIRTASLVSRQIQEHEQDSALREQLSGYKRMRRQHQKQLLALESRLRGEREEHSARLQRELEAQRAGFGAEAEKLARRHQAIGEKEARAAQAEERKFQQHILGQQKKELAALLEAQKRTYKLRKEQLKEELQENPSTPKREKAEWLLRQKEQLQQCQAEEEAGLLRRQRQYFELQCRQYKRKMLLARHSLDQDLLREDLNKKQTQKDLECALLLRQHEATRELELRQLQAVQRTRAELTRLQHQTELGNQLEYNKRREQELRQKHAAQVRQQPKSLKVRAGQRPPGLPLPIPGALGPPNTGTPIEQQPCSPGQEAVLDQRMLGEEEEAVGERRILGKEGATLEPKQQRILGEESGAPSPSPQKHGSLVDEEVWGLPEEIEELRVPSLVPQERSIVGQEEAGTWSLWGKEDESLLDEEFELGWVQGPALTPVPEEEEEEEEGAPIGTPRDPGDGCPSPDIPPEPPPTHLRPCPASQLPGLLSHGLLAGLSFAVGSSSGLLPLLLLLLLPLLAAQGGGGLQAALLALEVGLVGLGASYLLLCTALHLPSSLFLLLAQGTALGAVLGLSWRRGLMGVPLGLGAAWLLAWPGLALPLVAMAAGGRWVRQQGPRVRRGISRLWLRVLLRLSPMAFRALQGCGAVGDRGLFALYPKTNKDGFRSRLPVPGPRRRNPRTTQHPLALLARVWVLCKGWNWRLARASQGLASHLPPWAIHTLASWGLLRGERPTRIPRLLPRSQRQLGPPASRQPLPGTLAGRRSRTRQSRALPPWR", "test": "Inhibition of TAO2 in human HeLa cells lysate at 10 uM pre incubated for 15 mins followed by ATP acyl phosphate probe addition and measured after 10 mins by LC-MS/MS analysis relative to control", "details": "time 25.0 min"}, "[2]": {"target": "Serine/threonine-protein kinase Aurora (Homo sapiens, UniProt Q96GD4+Q9UQB9+O14965)", "sequence (O14965 whole entry, looked up)": "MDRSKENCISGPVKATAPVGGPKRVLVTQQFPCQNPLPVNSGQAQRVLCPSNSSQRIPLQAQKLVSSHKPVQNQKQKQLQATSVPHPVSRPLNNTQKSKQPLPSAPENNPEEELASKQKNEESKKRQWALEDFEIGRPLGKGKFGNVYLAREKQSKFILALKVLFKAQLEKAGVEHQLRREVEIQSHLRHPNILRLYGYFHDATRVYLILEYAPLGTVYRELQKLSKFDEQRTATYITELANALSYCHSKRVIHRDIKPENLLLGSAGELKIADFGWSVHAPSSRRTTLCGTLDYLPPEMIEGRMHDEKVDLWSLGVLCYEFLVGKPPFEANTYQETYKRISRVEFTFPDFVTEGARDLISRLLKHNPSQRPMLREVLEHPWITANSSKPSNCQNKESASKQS", "sequence (Q96GD4 whole entry, looked up)": "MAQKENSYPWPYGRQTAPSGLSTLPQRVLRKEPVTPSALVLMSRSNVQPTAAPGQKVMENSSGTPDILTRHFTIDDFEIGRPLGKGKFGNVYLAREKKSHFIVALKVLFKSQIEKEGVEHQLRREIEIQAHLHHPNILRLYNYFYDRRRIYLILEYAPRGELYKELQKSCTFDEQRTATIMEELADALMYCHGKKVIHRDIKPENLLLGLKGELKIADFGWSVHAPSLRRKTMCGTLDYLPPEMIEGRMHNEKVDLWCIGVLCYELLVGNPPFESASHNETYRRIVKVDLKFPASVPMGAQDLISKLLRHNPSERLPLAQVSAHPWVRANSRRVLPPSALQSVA", "sequence (Q9UQB9 whole entry, looked up)": "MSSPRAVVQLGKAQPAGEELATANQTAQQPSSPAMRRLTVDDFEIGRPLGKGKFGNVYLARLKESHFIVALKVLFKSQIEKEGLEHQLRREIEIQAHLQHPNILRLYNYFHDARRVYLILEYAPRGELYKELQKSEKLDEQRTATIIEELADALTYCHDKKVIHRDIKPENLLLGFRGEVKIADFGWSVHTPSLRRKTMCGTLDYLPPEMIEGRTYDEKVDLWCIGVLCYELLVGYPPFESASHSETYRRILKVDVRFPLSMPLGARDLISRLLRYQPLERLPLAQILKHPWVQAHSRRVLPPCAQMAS", "test": "Inhibition of AurA/AurB/AurC in human HeLa cells lysate at 2 uM pre incubated for 15 mins followed by ATP acyl phosphate probe addition and measured after 10 mins by LC-MS/MS analysis relative to control", "details": "time 25.0 min", "method_in_brief": "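KiNativ-type profiling in HeLa lysate (5 mg/mL total protein). Lysate preincubated 15 min with inhibitor at 50, 10, 2, 0.8 or 0 μM, then ATP or ADP acylphosphate probe added (5 μM final) for 10 min. Reaction stopped with urea and analysed by targeted MS, using up to four fragment ions per kinase peptide-probe conjugate. % inhibition calculated against untreated lysate. Duplicate reactions.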"}, "[3]": {"test": "Inhibition of KHS1/2 in human HeLa cells lysate pre incubated for 15 mins followed by ATP acyl phosphate probe addition and measured after 10 mins by LC-MS/MS analysis"}, "[4]": {"target": "Serine/threonine-protein kinase WNK1 (Homo sapiens, UniProt Q9H4A3)", "sequence (Q9H4A3 whole entry, looked up)": "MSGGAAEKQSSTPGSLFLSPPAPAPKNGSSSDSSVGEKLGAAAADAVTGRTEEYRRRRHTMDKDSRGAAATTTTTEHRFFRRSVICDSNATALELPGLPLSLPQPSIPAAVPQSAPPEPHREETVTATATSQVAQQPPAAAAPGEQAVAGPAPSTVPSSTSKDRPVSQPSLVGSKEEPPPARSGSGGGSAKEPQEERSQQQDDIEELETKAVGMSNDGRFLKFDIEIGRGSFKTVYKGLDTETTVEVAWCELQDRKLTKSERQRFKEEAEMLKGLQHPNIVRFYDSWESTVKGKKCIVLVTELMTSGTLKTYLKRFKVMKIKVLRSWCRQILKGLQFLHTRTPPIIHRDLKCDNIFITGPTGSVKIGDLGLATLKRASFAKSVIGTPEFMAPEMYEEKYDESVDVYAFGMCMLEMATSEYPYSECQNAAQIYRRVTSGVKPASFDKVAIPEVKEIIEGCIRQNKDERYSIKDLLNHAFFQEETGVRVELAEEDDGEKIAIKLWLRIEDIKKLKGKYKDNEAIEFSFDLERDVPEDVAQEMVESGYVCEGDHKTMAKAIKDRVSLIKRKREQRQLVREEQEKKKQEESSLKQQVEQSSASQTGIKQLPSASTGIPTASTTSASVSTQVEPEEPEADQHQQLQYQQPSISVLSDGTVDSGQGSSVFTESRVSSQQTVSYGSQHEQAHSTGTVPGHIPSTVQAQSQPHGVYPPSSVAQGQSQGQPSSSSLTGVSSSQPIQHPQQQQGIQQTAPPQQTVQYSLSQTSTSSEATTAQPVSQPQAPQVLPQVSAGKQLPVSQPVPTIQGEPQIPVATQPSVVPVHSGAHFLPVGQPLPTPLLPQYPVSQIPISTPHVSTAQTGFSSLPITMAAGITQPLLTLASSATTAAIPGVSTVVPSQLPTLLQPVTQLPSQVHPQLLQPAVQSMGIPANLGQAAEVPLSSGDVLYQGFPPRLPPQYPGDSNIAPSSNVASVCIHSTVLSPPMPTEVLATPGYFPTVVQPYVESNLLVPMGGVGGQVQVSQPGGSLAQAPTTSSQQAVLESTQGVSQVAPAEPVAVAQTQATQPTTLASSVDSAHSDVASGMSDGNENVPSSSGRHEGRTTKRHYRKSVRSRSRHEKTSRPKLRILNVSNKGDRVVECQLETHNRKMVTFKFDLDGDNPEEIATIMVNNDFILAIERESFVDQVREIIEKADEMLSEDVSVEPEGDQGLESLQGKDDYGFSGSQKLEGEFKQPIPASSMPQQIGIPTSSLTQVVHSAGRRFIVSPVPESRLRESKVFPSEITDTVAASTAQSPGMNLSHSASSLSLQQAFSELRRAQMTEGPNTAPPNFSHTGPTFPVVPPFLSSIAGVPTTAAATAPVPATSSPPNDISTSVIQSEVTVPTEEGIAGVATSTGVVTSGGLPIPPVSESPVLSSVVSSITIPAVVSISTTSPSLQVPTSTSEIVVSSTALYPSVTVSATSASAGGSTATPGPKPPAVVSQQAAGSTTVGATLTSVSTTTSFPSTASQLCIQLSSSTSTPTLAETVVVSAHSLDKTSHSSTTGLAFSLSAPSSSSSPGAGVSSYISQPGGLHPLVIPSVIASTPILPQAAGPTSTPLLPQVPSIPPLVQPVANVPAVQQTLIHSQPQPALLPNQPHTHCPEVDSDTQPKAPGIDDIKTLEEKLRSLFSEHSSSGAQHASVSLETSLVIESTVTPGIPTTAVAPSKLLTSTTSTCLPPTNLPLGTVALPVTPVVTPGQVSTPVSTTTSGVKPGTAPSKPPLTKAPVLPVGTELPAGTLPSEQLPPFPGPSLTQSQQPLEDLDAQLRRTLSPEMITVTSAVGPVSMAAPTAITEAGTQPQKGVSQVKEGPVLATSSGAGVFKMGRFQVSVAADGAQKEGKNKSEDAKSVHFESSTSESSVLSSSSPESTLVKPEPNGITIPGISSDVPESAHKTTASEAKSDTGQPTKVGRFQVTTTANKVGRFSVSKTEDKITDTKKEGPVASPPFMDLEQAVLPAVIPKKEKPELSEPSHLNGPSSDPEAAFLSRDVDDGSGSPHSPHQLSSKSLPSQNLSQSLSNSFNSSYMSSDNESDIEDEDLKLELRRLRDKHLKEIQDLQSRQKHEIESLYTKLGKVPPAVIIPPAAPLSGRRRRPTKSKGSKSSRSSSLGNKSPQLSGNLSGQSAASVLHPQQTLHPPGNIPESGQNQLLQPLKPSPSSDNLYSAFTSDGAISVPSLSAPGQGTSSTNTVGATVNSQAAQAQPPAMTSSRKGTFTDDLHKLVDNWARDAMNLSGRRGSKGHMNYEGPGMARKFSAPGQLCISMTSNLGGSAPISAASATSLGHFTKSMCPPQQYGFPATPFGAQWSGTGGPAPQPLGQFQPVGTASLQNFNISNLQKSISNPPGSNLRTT", "test": "Inhibition of Wnk1 in human HeLa cells lysate at 10 uM pre incubated for 15 mins followed by ATP acyl phosphate probe addition and measured after 10 mins by LC-MS/MS analysis relative to control", "details": "time 25.0 min"}, "RPS6KA1/RPS6KA2/RPS6KA3": {"target": "RPS6KA1/RPS6KA2/RPS6KA3 (Homo sapiens, UniProt P51812+Q15349+Q15418)", "test": "Inhibition of RSK1/2/3 in human HeLa cells lysate pre incubated for 15 mins followed by ATP acyl phosphate probe addition and measured after 10 mins by LC-MS/MS analysis"}, "[5]": {"target": "T2, Phosphatidylinositol 5-phosphate 4-kinase type-2 gamma (Homo sapiens) (UniProt Q8TBX8)", "T2 sequence (whole entry)": "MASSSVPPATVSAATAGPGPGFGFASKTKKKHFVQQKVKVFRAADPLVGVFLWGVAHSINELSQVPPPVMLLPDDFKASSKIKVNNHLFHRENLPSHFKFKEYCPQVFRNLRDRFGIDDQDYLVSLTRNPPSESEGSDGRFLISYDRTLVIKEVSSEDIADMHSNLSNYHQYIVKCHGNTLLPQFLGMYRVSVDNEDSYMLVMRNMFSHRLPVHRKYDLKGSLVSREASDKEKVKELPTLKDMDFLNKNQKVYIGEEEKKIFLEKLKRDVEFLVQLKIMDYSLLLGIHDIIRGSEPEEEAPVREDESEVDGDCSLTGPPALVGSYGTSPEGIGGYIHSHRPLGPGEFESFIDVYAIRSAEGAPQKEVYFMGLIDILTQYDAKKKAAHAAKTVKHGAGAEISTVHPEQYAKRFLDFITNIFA", "test": "Inhibition of PIP5K2C LIP1 site in human HeLa cells lysate at 2 uM pre incubated for 15 mins followed by ATP acyl phosphate probe addition and measured after 10 mins by LC-MS/MS analysis relative to control", "details": "time 25.0 min"}}, "data": [{"smiles": "CCOc1cc(N2CCC(O)CC2)ccc1Nc1ncc2c(n1)N(C)c1ccccc1C(=O)N2C", "values": [{"measurement": "inhibition", "setting": "[1]", "result": 3.3, "unit": "%"}, {"measurement": "inhibition", "setting": "[2]", "result": -5.8, "unit": "%"}, {"measurement": "IC50", "setting": "[3]", "result": "> 50", "unit": "µM"}, {"measurement": "inhibition", "setting": "[4]", "result": 6.9, "unit": "%"}, {"measurement": "IC50", "setting": "RPS6KA1/RPS6KA2/RPS6KA3", "result": "> 50", "unit": "µM"}, {"measurement": "inhibition", "setting": "[5]", "result": -3.7, "unit": "%"}]}]}
